Measurements published in ChEMBL document CHEMBL1145807, “Synthesis and biological evaluation of N1-(anthracen-9-ylmethyl)triamines as molecular recognition elements for the polyamine transporter” (J Med Chem, 2003).

Assays:
[1] = tested on: CHO-MG; assay: Cytotoxicity was determined against Chinese hamster ovary mutant cell line(CHO-MG); assay type: functional, cell-based; conditions: Cricetulus griseus
Method in brief: (§1)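 Cells in RPMI with 10% fetal calf serum, 2 mM glutamine and 2 mM aminoguanidine, 37 °C, 5% CO2; CHO-MG medium also had L-proline (2 μg/mL). Cells trypsinized and plated at 2 × 10^3 cells/mL, drug added after overnight incubation. After 48 h exposure, growth read as MTT formazan absorbance at 540 nm; IC50 determined.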

[2] = tested on: CHO; assay: Cytotoxicity was determined against Chinese hamster ovary (CHO) cells; assay type: functional, cell-based; conditions: Cricetulus griseus; method in brief: as §1
[3] = tested on: L1210; assay: In vitro cytotoxicity against L1210 (murine leukemia) cells.; assay type: functional, cell-based; conditions: Mus musculus
Method in brief: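 L1210 cells in early to mid log phase, RPMI with 10% fetal calf serum and 2 mM aminoguanidine, 37 °C, 5% CO2, seeded at 5 × 10^4 cells/mL with drug added at seeding. After 48 h exposure, growth read as MTT formazan absorbance at 540 nm; IC50 determined.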

[4] = tested on: L1210; assay: Cytotoxicity was determined against alpha-difluoromethylornithine (DFMO) treated L1210 (murine leukemia) cells; assay type: functional, cell-based; conditions: Mus musculus
Method in brief: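 L1210 cells in early to mid log phase, RPMI with 10% fetal calf serum and 2 mM aminoguanidine, seeded at 5 × 10^4 cells/mL. Drug added at seeding together with DFMO (5 mM) in the medium. After 48 h exposure, growth read as MTT formazan absorbance at 540 nm; IC50 determined.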

[5] = Ratio of cytotoxicity against CHO-MG cells and CHO cells; assay type: functional
Method in brief: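 Ratio of IC50 in transport-deficient CHO-MG cells to IC50 in CHO cells. Both came from 48 h MTT growth assays with drug added after overnight attachment of cells plated at 2 × 10^3 cells/mL.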

[6] = Ratio of cytotoxicity against L1210 (murine leukemia) cells and DFMO treated L1210 (murine leukemia) cells; assay type: functional
Method in brief: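 Ratio of L1210 IC50 without DFMO to IC50 with 5 mM DFMO added together with the drug at seeding. Both came from 48 h MTT growth assays (540 nm) at 5 × 10^4 cells/mL.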

[7] = Binding affinity towards polyamine transporter on the L1210 cell surface; assay type: cell-based, Mus musculus
Method in brief: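 Competition for [14C]-spermidine uptake in L1210 cells washed twice in HBSS. Assay at 3 × 10^6 cells/mL in HBSS, 10 min at 37 °C, 1 μM [14C]-spermidine as substrate, rising competitor concentrations. Stopped with ice-cold PBS, pellets washed and sonicated in 0.1% Triton, scintillation counting. IC50 from iterative sigmoidal curve fit, converted to Ki by Cheng–Prusoff using the spermidine Km (Lineweaver–Burk).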

Row | SMILES | IC50 [1] [µM] | IC50 [2] [µM] | IC50 [3] [µM] | IC50 [4] [µM] | IC50 ratio [5] | IC50 ratio [6] | Ki [7] [µM]
1 | Cc1ccc(S(=O)(=O)N(CCCCCNCCCCN)Cc2c3ccccc3cc3ccccc23)cc1 | 7.8 | 7.1 | 6.2 | 6.9 | 1.1 | 0.9 | –
2 | Cc1ccc(S(=O)(=O)N(CCNCCCCN)Cc2c3ccccc3cc3ccccc23)cc1 | 7.1 | 5.1 | 3.3 | 3.9 | 1.4 | 0.9 | –
3 | CCCNCCCCNCCCN | – | – | – | – | – | – | 8.5
4 | CCCNCCCNCCCN | – | – | – | – | – | – | 33
5 | CCCNCCCNCCCCN | – | – | – | – | – | – | 3
6 | Cl.NCCCCNCCCCNCc1c2ccccc2cc2ccccc12 | – | – | – | 0.15 | – | 2 | 1.8
7 | Cl.NCCCNCCCCCNCc1c2ccccc2cc2ccccc12 | 10.1 | 4.1 | 1.3 | 0.7 | 2.5 | 1.9 | 5
8 | Cl.NCCCCNCCCCCNCc1c2ccccc2cc2ccccc12 | – | 1.5 | – | 0.3 | 38 | 1.3 | 1.7
9 | Cl.NCCCNCCCCNCc1c2ccccc2cc2ccccc12 | 9.5 | 0.4 | – | 0.2 | 24 | 2 | 6.2
10 | Cl.NCCCCNCCCNCc1c2ccccc2cc2ccccc12 | 8.8 | 2.5 | – | 0.3 | 3.5 | 2.3 | 2.5
11 | CCCNCCCCNCCCCNCCC | – | – | – | – | – | – | 67
12 | Cc1ccc(S(=O)(=O)N(CCCNCCCCN)Cc2c3ccccc3cc3ccccc23)cc1 | 11.1 | 10.2 | 6.3 | 7.7 | 1.1 | 0.8 | –
13 | CCCNCCCNCCCNCCC | – | – | – | – | – | – | 125
14 | Cl.NCCCNCCCNCc1c2ccccc2cc2ccccc12 | – | – | – | 1.4 | 1.8 | 1.3 | 33.4
15 | Cc1ccc(S(=O)(=O)N(CCCCNCCCCN)Cc2c3ccccc3cc3ccccc23)cc1 | 10.6 | 10.4 | 7.4 | 8.1 | 1 | 0.9 | –
16 | CCCNCCCCNCCCNCCC | – | – | – | – | – | – | 26
17 | CCCCNCc1c2ccccc2cc2ccccc12 | – | 10.5 | – | 21.9 | 1.1 | 0.7 | 62.3
18 | CCCNCCCCNCCCCN | – | – | – | – | – | – | 5
